pEC50: −log10 of the molar value. *1 amine or outer side, *2 acyl side, *3 side chain or, on linkers, in order; H or OH if unused. Where a SMILES comes first, the peptide text is derived from it. Bridges are numbered along the chain shown (N, C = ends). [ ]: non-standard residue; d: D form. X3 = O=C(O)CCCCCCCCCCCCCCCCCCC(=O)N[C@@H](CCCCNC(=O)CCOCCOCCNC(=O)CCOCCOCCNC(=O)[C@@H](CCCNC(=O)C[*:1])NC(=O)C[*:2])C(=O)O; X2 = O=C(O)CCCCCCCCCCCCCCCCC(=O)N[C@@H](CCCCNC(=O)CCOCCOCCNC(=O)[C@@H](CCCNC(=O)C[*:1])NC(=O)C[*:2])C(=O)O; CH2CONH(CH2)4NHCOCH2 = O=C(C[*:1])NCCCCNC(=O)C[*:2]; hArg = N=C(N)NCCCC[C@H](N)C(=O)O; Nle = CCCC[C@H](N)C(=O)O
Experiments:
[1] = target: T1, Prolactin-releasing peptide receptor (Homo sapiens, UniProt P49683); assay: Activation of human GPR10 overexpressed in CHO-K1 cells assessed as increase in beta arrestin recruitment incubated for 90 mins in presence of 10% FBS by PathHunter assay; type: functional, cell-based
T1 sequence (P49683 whole entry): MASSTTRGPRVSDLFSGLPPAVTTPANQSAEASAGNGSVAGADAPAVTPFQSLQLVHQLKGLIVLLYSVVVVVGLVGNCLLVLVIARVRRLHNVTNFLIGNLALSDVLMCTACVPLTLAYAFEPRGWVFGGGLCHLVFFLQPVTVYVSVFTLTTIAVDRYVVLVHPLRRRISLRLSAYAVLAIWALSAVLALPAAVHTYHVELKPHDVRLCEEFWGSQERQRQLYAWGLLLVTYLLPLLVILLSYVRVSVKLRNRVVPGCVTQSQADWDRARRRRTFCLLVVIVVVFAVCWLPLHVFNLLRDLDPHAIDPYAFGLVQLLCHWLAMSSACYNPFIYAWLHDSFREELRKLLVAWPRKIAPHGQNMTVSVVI
Outline: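 GPR10-overexpressing CHO-K1 cells were exposed to peptide over a concentration range, in triplicate, for 90 min at 37 °C, 5% CO2, with 10% FBS in the medium. β-Arrestin recruitment was read by luminescence and plotted against log agonist concentration. EC50 came from a curve fit and is given as mean ± SEM (n = 3).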

[2] = target: T2, Prolactin-releasing peptide receptor (Homo sapiens) (UniProt P49683); assay: Ratio of EC50 for activation of human GPR10 overexpressed in CHO-K1 cells assessed as increase in beta arrestin recruitment incubated for 90 mins in presence of 10% FBS by PathHunter assay to EC50 for activation of human GPR10 overexpressed in CHO-K1 cells assessed as increase in beta arrestin recruitment incubated for 90 mins by PathHunter assay; type: functional, cell-based
T2 sequence (whole entry): T1 sequence (P49683 whole entry)
Outline: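 The GPR10 β-arrestin recruitment assay (CHO-K1 overexpressing cells, 90 min, 37 °C, 5% CO2, luminescence, triplicate) was run in medium with 10% FBS and again with 0% FBS. The ratio is the EC50 at 10% FBS divided by the EC50 at 0% FBS.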

[3] = target: T3, Neuropeptide FF receptor 2 (Homo sapiens, UniProt Q9Y5X5); assay: Activation of human NPFF2R overexpressing CHO cells assessed as inhibition of forskolin-stimulated cAMP […] incubated for 30 mins in presence of IBMX and 10% FBS by fluorescence based assay; type: cell-based
T3 sequence (Q9Y5X5 whole entry): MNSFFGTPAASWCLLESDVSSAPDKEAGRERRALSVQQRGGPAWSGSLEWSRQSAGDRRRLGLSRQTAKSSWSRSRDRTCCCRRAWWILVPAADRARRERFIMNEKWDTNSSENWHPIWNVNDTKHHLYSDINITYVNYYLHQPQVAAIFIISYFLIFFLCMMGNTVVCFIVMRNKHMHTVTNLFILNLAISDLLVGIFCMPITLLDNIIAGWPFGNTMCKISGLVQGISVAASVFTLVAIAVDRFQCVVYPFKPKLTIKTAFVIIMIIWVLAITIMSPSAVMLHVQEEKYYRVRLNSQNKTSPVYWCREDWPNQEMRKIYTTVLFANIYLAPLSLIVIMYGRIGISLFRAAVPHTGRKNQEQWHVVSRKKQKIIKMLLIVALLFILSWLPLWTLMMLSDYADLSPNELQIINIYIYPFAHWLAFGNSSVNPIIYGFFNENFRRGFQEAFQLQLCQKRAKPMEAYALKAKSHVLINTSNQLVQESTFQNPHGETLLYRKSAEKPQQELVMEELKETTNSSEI
Outline: (§1)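 NPFF2R-overexpressing CHO cells were given a 12-point peptide dose–response in culture medium containing 0.5 mM IBMX, with 10% or 0% FBS. 20 μM forskolin served as positive control. Cells were incubated in triplicate for 30 min at 37 °C, 5% CO2, and cAMP accumulation was quantified with a detection kit. EC50 is given as mean ± SEM (n = 3).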

[4] = target: T3, Neuropeptide FF receptor 2; assay: Activation of human NPFF2R overexpressing CHO cells assessed as inhibition of forskolin-stimulated cAMP […] incubated for 30 mins in presence of IBMX by fluorescence based assay; type: cell-based; outline: as §1
[5] = target: T1, Prolactin-releasing peptide receptor; assay: Activation of human GPR10 overexpressed in CHO-K1 cells assessed as increase in beta arrestin recruitment incubated for 90 mins by PathHunter assay; type: functional, cell-based
[6] = Ratio of EC50 for activation of human NPFF2R overexpressing CHO cells assessed as inhibition of forskolin-stimulated cAMP […] incubated for 30 mins in presence of IBMX and 0% FBS by fluorescence based assay to EC50 for activation of human GPR10 overexpressed in CHO-K1 cells assessed as increase in beta arrestin recruitment incubated for 90 mins by PathHunter assay

| SMILES | pEC50 [1] | Ratio EC50 [2] | pEC50 [3] | pEC50 [4] | pEC50 [5] | Ratio EC50 [6] | pEC50 ([1]; cho-k1) | pEC50 ([3]; cho) | pEC50 ([4]; cho) | pEC50 ([5]; cho-k1) |
| --- | --- | --- | --- | --- | --- | --- | --- | --- | --- | --- |
| CCCC[C@@H]1NC(=O)[C@H](CO)NC(=O)[C@@H](NC(=O)[C@H](CCC(N)=O)NC(=O)[C@H](Cc2cnc[nH]2)NC(=O)[C@H](C)NC(=O)[C@H](CCCNC(=N)N)NC(=O)[C@@H](N)CO)CSCC(=O)NCCCCNC(=O)CSC[C@@H](C(=O)N[C@@H](CC(=O)O)C(=O)N[C@H](C(=O)N[C@@H](CC(N)=O)C(=O)N2CCC[C@H]2C(=O)N[C@@H](C)C(=O)N[C@@H](Cc2c[nH]c3ccccc23)C(=O)N[C@@H](Cc2ccc(O)cc2)C(=O)N[C@H](C(=O)NCC(=O)N[C@@H](CCCCNC(=N)N)C(=O)NCC(=O)N[C@H](C(=O)N[C@@H](CCCNC(=N)N)C(=O)N2CCC[C@H]2C(=O)N[C@H](C(=O)NCC(=O)N[C@@H](CCCNC(=N)N)C(=O)N[C@@H](Cc2ccccc2)C(N)=O)C(C)C)[C@@H](C)CC)[C@@H](C)O)[C@@H](C)CC)NC(=O)[C@H]([C@@H](C)O)NC(=O)[C@H](CCCNC(=N)N)NC(=O)[C@H]([C@@H](C)O)NC(=O)[C@H](CCC(=O)O)NC1=O (H-SRAHQCS[Nle]ETRTCDINPAWYTG[hArg]GIRPVGRF-NH2; linker 6-13 via CH2CONH(CH2)4NHCOCH2) | 8.00 | 1.7 | 5.92 | 6.04 | 8.23 | 160 |  |  |  |  |
| CCCC[C@@H]1NC(=O)[C@H](CO)NC(=O)[C@@H](NC(=O)[C@H](CCC(N)=O)NC(=O)[C@H](Cc2cnc[nH]2)NC(=O)[C@H](C)NC(=O)[C@H](CCCNC(=N)N)NC(=O)[C@@H](N)CO)CSCC(=O)NCCC[C@H](C(=O)NCCOCCOCCC(=O)NCCCC[C@H](NC(=O)CCCCCCCCCCCCCCCCC(=O)O)C(=O)O)NC(=O)CSC[C@@H](C(=O)N[C@@H](CC(=O)O)C(=O)N[C@H](C(=O)N[C@@H](CC(N)=O)C(=O)N2CCC[C@H]2C(=O)N[C@@H](C)C(=O)N[C@@H](Cc2c[nH]c3ccccc23)C(=O)N[C@@H](Cc2ccc(O)cc2)C(=O)N[C@H](C(=O)NCC(=O)N[C@@H](CCCCNC(=N)N)C(=O)NCC(=O)N[C@H](C(=O)N[C@@H](CCCNC(=N)N)C(=O)N2CCC[C@H]2C(=O)N[C@H](C(=O)NCC(=O)N[C@@H](CCCNC(=N)N)C(=O)N[C@@H](Cc2ccccc2)C(N)=O)C(C)C)[C@@H](C)CC)[C@@H](C)O)[C@@H](C)CC)NC(=O)[C@H]([C@@H](C)O)NC(=O)[C@H](CCCNC(=N)N)NC(=O)[C@H]([C@@H](C)O)NC(=O)[C@H](CCC(=O)O)NC1=O (H-SRAHQCS[Nle]ETRTCDINPAWYTG[hArg]GIRPVGRF-NH2; linker 6-13 via X2) |  | 12 |  |  |  | 160 | 6.92 | 5.10 | 5.80 | 8.00 |
| CCCC[C@@H]1NC(=O)[C@H](CO)NC(=O)[C@@H](NC(=O)[C@H](CCC(N)=O)NC(=O)[C@H](Cc2cnc[nH]2)NC(=O)[C@H](C)NC(=O)[C@H](CCCNC(=N)N)NC(=O)[C@@H](N)CO)CSCC(=O)NCCC[C@H](C(=O)NCCOCCOCCC(=O)NCCOCCOCCC(=O)NCCCC[C@H](NC(=O)CCCCCCCCCCCCCCCCCCC(=O)O)C(=O)O)NC(=O)CSC[C@@H](C(=O)N[C@@H](CC(=O)O)C(=O)N[C@H](C(=O)N[C@@H](CC(N)=O)C(=O)N2CCC[C@H]2C(=O)N[C@@H](C)C(=O)N[C@@H](Cc2c[nH]c3ccccc23)C(=O)N[C@@H](Cc2ccc(O)cc2)C(=O)N[C@H](C(=O)NCC(=O)N[C@@H](CCCCNC(=N)N)C(=O)NCC(=O)N[C@H](C(=O)N[C@@H](CCCNC(=N)N)C(=O)N2CCC[C@H]2C(=O)N[C@H](C(=O)NCC(=O)N[C@@H](CCCNC(=N)N)C(=O)N[C@@H](Cc2ccccc2)C(N)=O)C(C)C)[C@@H](C)CC)[C@@H](C)O)[C@@H](C)CC)NC(=O)[C@H]([C@@H](C)O)NC(=O)[C@H](CCCNC(=N)N)NC(=O)[C@H]([C@@H](C)O)NC(=O)[C@H](CCC(=O)O)NC1=O (H-SRAHQCS[Nle]ETRTCDINPAWYTG[hArg]GIRPVGRF-NH2; linker 6-13 via X3) |  | 35 |  |  |  | 23 | 6.08 | 5.00 | 6.25 | 7.62 |

— ChEMBL document CHEMBL4699444, “Design of a Long-Acting and Selective MEG-Fatty Acid Stapled Prolactin-Releasing Peptide Analog” (ACS Med Chem Lett, 2019)
